Results on one molecule are retold here after ChEMBL document CHEMBL2203171, “The use of small molecule probes to study spatially separated stimulus-induced signaling pathways” (Bioorg Med Chem Lett, 2012).

The source made the active and inactive calls. The rule behind the calls is not given here.

Test [1] has as its target MAP kinase p38 (Mus musculus) (UniProt P47811+O08911+Q9WUI1+Q9Z1B7). As to the kind of experiment: Inhibition of MAPK p38 in C57BL/6 mouse BMDM cells assessed as inhibition of TNFalpha-induced phosphorylation at 50 uM up to 90 mins by Western blot analysis. The test is classed as cell-based.
In test [2] the target is T1, Inhibitor of nuclear factor kappa-B kinase subunit beta (Mus musculus) (UniProt O88351).
T1 sequence (whole entry): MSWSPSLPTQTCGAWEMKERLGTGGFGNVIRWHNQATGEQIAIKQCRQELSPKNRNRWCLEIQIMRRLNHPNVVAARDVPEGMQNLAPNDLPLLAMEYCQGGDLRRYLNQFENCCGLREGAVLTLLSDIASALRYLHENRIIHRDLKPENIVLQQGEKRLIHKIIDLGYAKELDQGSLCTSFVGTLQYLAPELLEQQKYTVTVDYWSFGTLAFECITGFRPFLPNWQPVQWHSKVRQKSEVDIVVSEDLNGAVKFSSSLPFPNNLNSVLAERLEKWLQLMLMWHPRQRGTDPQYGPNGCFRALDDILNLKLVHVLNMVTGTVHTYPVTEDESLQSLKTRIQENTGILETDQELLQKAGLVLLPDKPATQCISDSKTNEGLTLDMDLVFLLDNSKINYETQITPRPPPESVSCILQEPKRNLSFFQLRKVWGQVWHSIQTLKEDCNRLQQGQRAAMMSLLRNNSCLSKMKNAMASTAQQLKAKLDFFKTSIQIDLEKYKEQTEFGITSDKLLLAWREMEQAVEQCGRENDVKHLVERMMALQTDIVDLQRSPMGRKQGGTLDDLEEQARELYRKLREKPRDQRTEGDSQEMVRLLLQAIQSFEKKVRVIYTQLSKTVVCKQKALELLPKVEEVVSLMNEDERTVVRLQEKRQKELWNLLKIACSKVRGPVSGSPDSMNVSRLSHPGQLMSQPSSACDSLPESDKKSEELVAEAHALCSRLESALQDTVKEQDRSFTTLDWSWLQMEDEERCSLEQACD
As to the kind of experiment: Inhibition of IKKbeta in C57BL/6 mouse BMDM cells assessed as inhibition of TNFalpha-induced IkappaBalpha phosphorylation at 25 uM by Western blot analysis.

In test [3] the target is T2, Toll-like receptor 3 (Mus musculus) (UniProt Q99MB1).
T2 sequence (whole entry): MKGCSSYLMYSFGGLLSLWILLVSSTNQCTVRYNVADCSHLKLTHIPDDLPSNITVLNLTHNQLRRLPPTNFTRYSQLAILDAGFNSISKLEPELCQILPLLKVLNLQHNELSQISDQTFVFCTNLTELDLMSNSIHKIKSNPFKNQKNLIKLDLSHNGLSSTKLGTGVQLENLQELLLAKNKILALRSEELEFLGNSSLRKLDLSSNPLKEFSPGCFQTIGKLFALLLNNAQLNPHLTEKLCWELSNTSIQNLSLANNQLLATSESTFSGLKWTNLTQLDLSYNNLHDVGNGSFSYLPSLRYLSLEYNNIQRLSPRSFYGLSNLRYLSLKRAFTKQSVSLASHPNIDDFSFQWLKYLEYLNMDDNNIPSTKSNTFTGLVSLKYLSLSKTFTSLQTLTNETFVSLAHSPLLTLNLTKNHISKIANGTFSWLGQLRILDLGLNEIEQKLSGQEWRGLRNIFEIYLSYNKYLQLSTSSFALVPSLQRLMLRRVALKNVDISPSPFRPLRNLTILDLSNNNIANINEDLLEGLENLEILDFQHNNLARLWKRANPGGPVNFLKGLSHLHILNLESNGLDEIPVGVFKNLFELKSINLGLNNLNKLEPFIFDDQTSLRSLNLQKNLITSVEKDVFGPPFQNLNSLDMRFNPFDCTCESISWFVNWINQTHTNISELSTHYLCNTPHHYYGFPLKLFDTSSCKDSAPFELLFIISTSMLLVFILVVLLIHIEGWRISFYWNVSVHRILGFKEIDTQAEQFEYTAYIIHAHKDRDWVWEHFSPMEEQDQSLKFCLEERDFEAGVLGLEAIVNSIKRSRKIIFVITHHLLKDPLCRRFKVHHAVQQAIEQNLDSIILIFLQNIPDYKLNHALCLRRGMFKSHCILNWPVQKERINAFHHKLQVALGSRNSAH
As to the kind of experiment: Inhibition of TRIF recruitment to TLR3 in C57BL/6 mouse BMDM cells assessed as inhibition of pI:pC-induced p38 MAPK activity up to 90 mins. The class given is cell-based. In a few lines: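 Bone marrow macrophages from C57BL/6 mice, grown in 70% growth medium (DMEM, 10% FBS) plus 30% L929-conditioned medium and given fresh medium 12-14 h before stimulation. Stimuli: IL-1 40 ng/ml, HKSA ~10^8 cfu/ml, pI:pC 50 μg/ml or CpG 10 μg/ml, ± compound at 10 μM (final) added from a 200x DMSO stock. IκBα and p38 profiled by immunoblot. Three independent experiments, quantitated and normalized.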

In test [4] the target is T1, Inhibitor of nuclear factor kappa-B kinase subunit beta (Mus musculus). As to the kind of experiment: Inhibition of IKKbeta in C57BL/6 mouse BMDM cells assessed as inhibition of LPS-induced IkappaBalpha phosphorylation at 25 uM after 5 mins by Western blot analysis. The test is classed as cell-based. In a few lines: (§1)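 C57BL/6 marrow-derived macrophages were cultured in 70% growth medium/30% L929-conditioned medium and refreshed 12-14 h before stimulation. Stimuli were TNF 40 ng/ml or LPS 100 ng/ml, ± compound at 25 μM from a 200x DMSO stock. Western blots tracked IKK, p38, IκBα and phospho-RelA. Results from three independent experiments were quantitated and normalized.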
(In western blotting, separated proteins are transferred to a membrane and probed.)

The target is the same in test [5]. As to the kind of experiment: Inhibition of IKKbeta in C57BL/6 mouse BMDM cells assessed as inhibition of LPS-induced phosphorylation at 25 uM after 5 mins by Western blot analysis. The class given is cell-based. In a few lines: as §1

Regarding `O=C(CCCCCN1C(=O)C=CC1=O)Oc1ccc2cc(C(C(=O)NCc3ccccc3)N(C(=O)Cc3ccc4c(c3)OCO4)C3CC3)ccc2c1` (stereo not given), the inhibition entry in test [1], in test [2] and in test [3] was “inactive” throughout. Besides, the inhibition result in test [4] and in test [5] was “Active” each time.
